Assay results gathered from unrelated publications.
Lines come from different studies, so protocols differ.
Target: Tyrosine-protein kinase SYK (SYK, Homo sapiens, UniProt P43405)

N[C@H]1CCN(c2nccc(-c3cnn4ncccc34)n2)C1 — remaining binding (binding; 1 µM): 81%
COc1cnc(Nc2cccc(S(N)(=O)=O)c2)nc1N1CCN(c2ccccc2)CC1 — remaining binding (binding, competition with immobilised ligand; 1 µM): 86%
CN(CCCC(F)(F)F)c1nccc(-c2cnn3ncccc23)n1 — remaining binding (binding; 1 µM): 76%
O=C(NCC1CCOCC1)c1n[nH]cc1NC(=O)c1c(F)cccc1F — remaining binding (binding, competition with immobilised ligand; 1 µM): 100%
C[C@H]1CCN(c2nccc(-c3cnn4ncccc34)n2)C1 — remaining binding (binding; 1 µM): 82%
CCN1CCN(Cc2ccc(C(=O)Nc3ccc(C)c(Oc4ccc5c(c4)CC(=O)N5)c3)cc2C(F)(F)F)CC1 — remaining binding (binding, competition with immobilised ligand; 1 µM): 100%
CC1CCCN1c1nccc(-c2cnn3ncccc23)n1 (centres unmarked) — remaining binding (binding; 1 µM): 100%
Cc1cnc(Nc2ccc(C(=O)N3CCC(N4CCCC4)CC3)cc2)nc1-c1cc2ccccc2s1 — remaining binding (binding, competition with immobilised ligand; 1 µM): 7.7%
Cc1cc(NC(=O)c2cccc(S(F)(F)(F)(F)F)c2)cc(-n2ccn3nc(-c4cccnc4)cc23)c1 — remaining binding (cell-free assay, competition with immobilised ligand; 1 µM): 95.5%
CN(C)c1nccc(-c2cnn3ncccc23)n1 — remaining binding (binding; 1 µM): 100%
CO[C@H]1CC[C@H](CNc2ccc(S(=O)(=O)NC(=O)c3ccc(N4CCN(CC5=C(c6ccc(Cl)cc6)CC(C)(C)CC5)CC4)cc3Oc3cnc4[nH]ccc4c3)cc2[N+](=O)[O-])CC1 — remaining binding (cell-free assay, competition with immobilised ligand; 1 µM): 62%
O=C(c1ccc(Nc2ncc(Cl)c(-c3ccc(Cl)s3)n2)cc1)N1CCC(N2CCCC2)CC1 — remaining binding (binding, competition with immobilised ligand; 1 µM): 43%
CCC(=O)N[C@H]1CC[C@@H](C(=O)N(C)c2ccc(-c3nc4ccccc4o3)cc2)C1 — remaining binding (cell-free assay, competition with immobilised ligand; 1 µM): 100%
Cc1cnn2ncc(-c3ccnc(N(C)C)n3)c2c1 — remaining binding (binding; 1 µM): 100%
CSc1cccnc1N1CCN(Cc2nc3ccccc3[nH]2)CC1 — remaining binding (cell-free assay, competition with immobilised ligand; 1 µM): 100%
COc1cnc(Nc2cccc(S(N)(=O)=O)c2)nc1N1CCN(c2ccccc2)C(=O)C1 — remaining binding (binding, competition with immobilised ligand; 1 µM): 100%
Cc1cc(-n2nc(Cc3cc(F)cc(C(F)(F)F)c3)nc2C)ccc1C(N)=O — remaining binding (cell-free assay, competition with immobilised ligand; 1 µM): 87%
O=C(c1ccc(Nc2nccc(-c3cc4ccccc4s3)n2)cc1)N1CCC(N2CCCC2)CC1 — remaining binding (binding, competition with immobilised ligand; 1 µM): 31%
O=c1nc(-c2ccccn2)sc2ccccc12 — remaining binding (cell-free assay, competition with immobilised ligand; 1 µM): 97%
c1cncc(-c2cccc(Nc3nccc(NC4CCCCC4)n3)c2)c1 — remaining binding (binding, competition with immobilised ligand; 10 µM): 16%
